Laboratory results from PubChem BioAssay.
Active and inactive are the calls of the source.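 The calls were made as follows: active = current rise at least 3 SD above the untreated control mean in each of two repeat wells; inactive = the rest.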

The compounds below were run against Potassium voltage-gated channel subfamily KQT member 1 (Homo sapiens) (UniProt P51787) (assay: KCNQ1 activators by electrophysiology – IonWorks patch clamp, KCNQ1-CHO cells, orthogonal assay for KCNQ1 potentiator project, confirmation (AID 493184;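 as to current potentiation: percent change of the same well's current before compound addition so 0% = no change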)). Conditions: automated patch clamp current, at 10 µM; hits give high values.
Sequence of Potassium voltage-gated channel subfamily KQT member 1 (Homo sapiens) (P51787 whole entry, looked up): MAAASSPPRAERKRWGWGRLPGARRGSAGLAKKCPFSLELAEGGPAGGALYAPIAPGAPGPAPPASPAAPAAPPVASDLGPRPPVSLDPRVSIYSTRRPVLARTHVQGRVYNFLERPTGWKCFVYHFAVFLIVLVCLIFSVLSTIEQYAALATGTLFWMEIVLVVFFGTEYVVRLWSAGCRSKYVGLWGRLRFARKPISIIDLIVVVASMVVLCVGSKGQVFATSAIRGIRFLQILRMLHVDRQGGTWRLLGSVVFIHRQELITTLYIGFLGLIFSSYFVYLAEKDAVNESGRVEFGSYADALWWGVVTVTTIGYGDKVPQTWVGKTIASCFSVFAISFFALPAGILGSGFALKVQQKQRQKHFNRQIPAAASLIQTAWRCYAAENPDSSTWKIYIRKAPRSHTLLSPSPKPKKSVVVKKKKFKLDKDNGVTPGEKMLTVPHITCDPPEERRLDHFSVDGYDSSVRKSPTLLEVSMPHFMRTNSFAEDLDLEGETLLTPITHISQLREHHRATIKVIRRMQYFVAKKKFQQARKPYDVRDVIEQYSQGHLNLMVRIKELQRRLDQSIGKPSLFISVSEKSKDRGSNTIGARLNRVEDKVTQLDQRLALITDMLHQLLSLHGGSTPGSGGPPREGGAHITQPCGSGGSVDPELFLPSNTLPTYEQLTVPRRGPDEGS
Procedure, shortened: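 assay system = KCNQ1-expressing CHO cells | medium = external bath solution at pH 7.4 | probe or stimulus = 2,000 ms depolarization, -90 to +40 mV | compound dosing = 10 µM final, single point | measured by = automated voltage clamp, amphotericin B perforated patch | measure = percent current increase versus pre-compound level | replication = duplicates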

Row | Compound | outcome | current potentiation
1 | CC1(N2CCCCC2)CC2(O)C(=[N+]1[O-])CCC/C2=N\O (stereo not given) | inactive | 
2 | Cc1ccccc1C([O-])=Nc1ccc[n+](-c2nc3ccccc3nc2NS(=O)(=O)c2ccccc2)c1 | inactive | 
3 | Cc1ccc(-c2csc(=S)[nH]2)cc1 | inactive | 
4 | COc1ccc(S(=O)(=O)NCCCN2CCOCC2)cc1F | inactive | 
5 | CCOc1ccccc1NC(=O)CCC(=O)Nc1ccccc1OCC | inactive | 
6 | CCOc1ccccc1NC(=O)C(=O)CC(=O)c1cccc(OC)c1 | inactive | 
7 | OC(CNC1CCCCC1)COCCOc1ccc(Br)cc1 (stereo not given) | inactive | 
8 | Fc1ccc(-c2csc(=S)[nH]2)cc1 | inactive | 
9 | Nc1nc(N)c(N=Nc2ccc(C(=O)O)cc2)c(N)n1 | inactive | 
10 | CC1CCN(C(=S)NC(=O)c2ccccc2)CC1 | inactive | 
11 | C#CC1(NC(=O)NCCCC)CCCCC1 | inactive | 
12 | CC(C)N(C(=O)CSc1ncnc2sc(-c3ccccc3)cc12)C(C)C | inactive | 
13 | Cc1cc(Cl)ccc1OCc1n[nH]c(=S)n1C1CCCCC1 | inactive | 
14 | Cn1c(=S)[nH]c2scc(-c3cccs3)c2c1=O | inactive | 
15 | COc1ccc(C(=O)NC(=S)N(Cc2ccccc2)Cc2ccccc2)cc1 | inactive | 
16 | CCCCN1CNC(=S)N(c2ccccc2OCC)C1 | inactive | 
17 | O=C1c2cccc3cccc(c23)C(=O)C1(O)O | inactive | 
18 | COc1cc2c3nnc(-c4ccccc4)c-3cn(Cc3ccc(F)cc3)c2cc1OC | inactive | 
19 | Nc1ccccc1OCCOCCOc1ccccc1N | inactive | 
20 | Oc1ccc(CN2CCCCC2)c2cccnc12 | inactive | 

Row | Compound | outcome | current potentiation
21 | Oc1c(Br)cc(Br)cc1C=NCc1ccccc1 | inactive | 
22 | COC(=O)c1ccc(CSc2ncnc3sc(C)c(C)c23)o1 | inactive | 
23 | O=C(c1cccc(-c2ccccc2F)c1)N1CC[C@@H](N2CCC(O)CC2)[C@H](O)C1 | inactive | 
24 | CCOc1ccc(S(=O)(=O)N2CCCC(C(=O)NCCN3CCOCC3)C2)cc1Cl (stereo not given) | inactive | 
25 | Cc1ccc2nc(NC(=S)NC(=O)c3ccco3)sc2c1 | inactive | 
26 | O=C(COc1ccccc1)N1CCN(S(=O)(=O)c2cccs2)CC1 | inactive | 
27 | COc1ccccc1-c1nc(C#N)c(N2CC(C)CC(C)C2)o1 (stereo not given) | inactive | 
28 | O=C(NCc1ccccc1)/C(=C/c1ccccc1)NC(=O)c1ccco1 | inactive | 
29 | CCCCCCCCCCCCN1[C@@H](CC(=O)O)c2cc(F)ccc2S1(=O)=O | inactive | 
30 | CCC1(c2ccc(Cl)cc2)NC(=S)N(c2ccccc2)N1 (stereo not given) | inactive | 
31 | CC(=O)NC1=C(NC2CCS(=O)(=O)C2)C(=O)c2ccccc2C1=O (stereo not given) | inactive | 
32 | Cc1cccc(S(=O)(=O)Nc2cccc3c2C(=O)c2ccccc2-3)c1 | inactive | 
33 | O=C(CC(=O)c1ccccc1O)c1cccc(F)c1 | inactive | 
34 | Fc1ccc(-n2nnc(-c3ccccc3)n2)cc1 | inactive | 
35 | CC(=O)c1c(NC(=O)c2ccccc2)[nH]c(-c2ccccc2)nc1=S | inactive | 
36 | C/C(=N\NC(=O)c1cccc(Br)c1)c1ccccn1 | inactive | 
37 | CN(C)c1nc(=Nc2cccc(Cl)c2)ss1 | inactive | 
38 | C/C(=N\NC(=O)c1cc2ccccc2cc1O)c1ccccn1 |  | 21.5% (active)
39 | CCOc1ccccc1C1CC(=O)Nc2cc3c(cc21)OCCO3 (stereo not given) | inactive | 
40 | COc1ccc(C)cc1NC(=O)C1C2C=CC(C2)C1C(=O)O (stereo not given) | inactive | 
